Series [1] can be described thus: Antiprion activity against PrPsc infected in mouse SMB.s15 cells assessed as complete clearance of PrPSc after 5 days by dot blot analysis. It is filed as cell-based. Particulars: SMB.s15, 120 h. A digest of the protocol: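 SMB.s15 cells (scrapie-infected, mesodermal origin) in Medium 199 with 10% newborn calf and 5% fetal calf serum, seeded at 12,000 cells/well, 24 h attachment. Compound added from DMSO stock via HBSS dilution, 5 days at 37 °C. Lysates dot-blotted, proteinase K digestion (1 h, 37 °C), guanidine thiocyanate, anti-PrP 6H4 mAb, ECL. Triplicate, PrPSc relative to DMSO-only control.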

Series [2] relates to ScN2a. The series is described as follows: Cytotoxicity against mouse ScN2a cells up to 32 uM. Type of series: cell-based. A digest of the protocol:
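ScN2a cells seeded separately in 96-well plates. Calcein cell viability assay run in parallel with the ELISA screen, up to 32 uM maximum.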

Series [3] in a line: Cytotoxicity against mouse SMB.s15 cells at 20 uM after 5 days by MTT assay. Type of series: cell-based. Particulars: smb.s15, 120 h. A digest of the protocol:
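SMB.s15 cells at 12,000 cells/well, exposed to compound for 5 days at 37 °C (DMSO stock diluted via HBSS into medium). Viability measured by MTT assay per the reagent's standard protocol.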
In general terms: Formazan colour is commonly taken as a measure of viable cells.

For series [4], the species on record is Danio rerio. The series is described as follows: (§1) Toxicity in zebrafish assessed as organism survival at 5 uM treated at 48 hrs post-fertilization measured after 3 days. It is filed as organism-based. The conditions noted are these: in vivo, 72 h, 5 µM. A digest of the protocol:
(§2)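 AB wild-type zebrafish embryos dechorionated with pronase at 48 hpf, 3 per well in methylene blue-free E3 medium. Dosed at 5 uM from 10 mM DMSO stocks (1% v/v DMSO). Kept at 28 °C for 72 h without food; survival scored at day 5 versus vehicle controls. Two experiments, each in triplicate.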

A short description of series [5]: as §1. It is filed as organism-based, Danio rerio. The conditions noted are these: in vivo. The gist of the method:
as §2

A short description of series [6]: Toxicity in zebrafish assessed as mortality rate at 5 uM measured after 72 hrs. It is filed as organism-based, Danio rerio. Particulars: in vivo, read-out: Activity. A digest of the protocol:
as §2

The nature of series [7]: Metabolic stability in mouse liver microsomes assessed as compound remaining after 30 mins by HPLC analysis. Type of series: ADME, Microsome. Particulars: read-out: Stability. A digest of the protocol:
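Mouse liver microsomes (0.5 mg/mL stock) in 0.2 M potassium phosphate pH 7.0 with DL-isocitrate, MgCl2 and isocitrate dehydrogenase. Preincubated 5 min at 37 °C, then started with NADPH. Sampled at t=0 and after 30 min at 37 °C, quenched in ice-cold acetonitrile with internal standard. Analysed by C18 HPLC, UV at 267 nm, in triplicate.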

SMILES strings stand for the structures. Where only a bound is given, the exact number is not on record here.

As for `O=C(Nc1ccccc1)C(=O)c1c[nH]c2ccc(Cl)cc12`, in series [1], the EC50 (usually the concentration needed to bring the measured effect to its halfway point) turned out to be 1630 nM. In addition, the figures for the Activity result in series [2], in series [3] and in series [4] were “Non-toxic”, “Non-toxic” and “Toxic”, respectively.
Take `COc1ccc(NC(=O)C(=O)c2c[nH]c3cccc(C)c23)cc1`: in series [1], the EC50 was found to be 2360 nM. In addition, the Activity result in series [2] and in series [3] was “Non-toxic” each time. Further, the survival at 72 h, 5 µM in series [5] is 100%.
In the case of `Cc1ccc(NC(=O)C(=O)c2c[nH]c3cccc(C)c23)cc1`, the mortality at 72 h, 5 µM in series [6] was determined as 20%. Also, the EC50 in series [1] is greater than 20000 nM. Further, the Activity entry in series [2] and in series [3] was “Non-toxic” in each case. In series [5], the survival at 72 h, 5 µM worked out at 100%.
In the case of `Cc1cccc2[nH]cc(C(=O)C(=O)Nc3ccc(N4CCOCC4)cc3)c12`, the mortality at 72 h, 5 µM in series [6] came out at 20%. Besides, in series [1], the EC50 is 680 nM. Further, the Activity entry in series [2] was “Non-toxic”; in series [3] it was “Non-toxic”; in series [4] it was “Toxic”.
With `COc1ccc(NC(=O)C(=O)c2c[nH]c3ccc(C)cc23)cc1`, in series [1], the EC50 was 880 nM. Also, the Activity result in series [2] and in series [3] was “Non-toxic” each time. In addition, the survival at 72 h, 5 µM in series [5] came to 100%.
In the case of `Cc1ccc(NC(=O)C(=O)c2c[nH]c3ccc(C)cc23)cc1`, in series [6], the mortality at 72 h, 5 µM is 20%. Besides, the EC50 in series [1] stood at 900 nM. Also, the Activity result in series [2] was “Non-toxic”; in series [3], “Non-toxic”; in series [4], “Toxic”.
Turning to `Cc1ccc2[nH]cc(C(=O)C(=O)Nc3ccc(N4CCOCC4)cc3)c2c1`, the mortality at 72 h, 5 µM in series [6] stood at 20%. In addition, the EC50 in series [1] stood at 83 nM. The figures for the Activity result in series [2], in series [3] and in series [4] were “Non-toxic”, “Non-toxic” and “Toxic”, respectively.
On to `Cc1ccc2[nH]cc(C(=O)C(=O)Nc3ccccc3)c2c1`, for which the EC50 in series [1] is 11500 nM. For the same compound, the Activity result in series [2] and in series [3] was “Non-toxic” throughout. For the same compound, in series [5], the survival at 72 h, 5 µM amounted to 100%.
For `Cc1ccc(NC(=O)C(=O)c2c[nH]c3ccc(Cl)cc23)cc1`, the mortality at 72 h, 5 µM in series [6] was 20%. For the same compound, the EC50 in series [1] came out at 560 nM. For the same compound, the Activity entry in series [2] and in series [3] was “Non-toxic” throughout. Moreover, in series [5], the survival at 72 h, 5 µM is 100%.
Regarding `O=C(Nc1ccc(N2CCOCC2)cc1)C(=O)c1c[nH]c2ccc(Cl)cc12`, the mortality at 72 h, 5 µM in series [6] is 20%. The EC50 in series [1] came to 69 nM. Besides, the Activity result is listed as “Non-toxic” in series [2], “Non-toxic” in series [3] and “Toxic” in series [4].
With `COc1ccc(NC(=O)C(=O)c2c[nH]c3cc(C)ccc23)cc1`, the EC50 in series [1] stood at 12 nM. Further, the remaining at 0.5 h in series [7] turned out to be 89.1%. Besides, the Activity entry in series [2] and in series [3] was “Non-toxic” throughout. Also, the survival at 72 h, 5 µM in series [5] came to 100%.
On to `Cc1ccc2c(C(=O)C(=O)Nc3ccccc3)c[nH]c2c1`, for which the EC50 in series [1] is 44 nM. In addition, the Activity result in series [2] and in series [3] was “Non-toxic” throughout. Also, the survival at 72 h, 5 µM in series [5] was found to be 100%.
As to `O=C(Nc1ccc(N2CCOCC2)cc1)C(=O)c1c[nH]c2cc(Cl)ccc12`, the mortality at 72 h, 5 µM in series [6] is 20%. In addition, in series [1], the EC50 came to 7.3 nM. The Activity entry in series [2] and in series [3] was “Non-toxic” each time.
With `O=C(Nc1ccccc1)C(=O)c1c[nH]c2cc(Cl)ccc12`, in series [1], the EC50 is 74 nM. In addition, the Activity entry in series [2] and in series [3] was “Non-toxic” throughout. Moreover, the survival at 72 h, 5 µM in series [5] was determined as 100%.
With `COc1ccc(NC(=O)C(=O)c2c[nH]c3c(C)cccc23)cc1`, in series [1], the EC50 was 150 nM. The Activity result in series [2] and in series [3] was “Non-toxic” in each case. The survival at 72 h, 5 µM in series [5] came to 100%.
For `Cc1ccc(NC(=O)C(=O)c2c[nH]c3c(C)cccc23)cc1`, the mortality at 72 h, 5 µM in series [6] came out at 20%. In addition, the EC50 in series [1] turned out to be 1400 nM. For the same compound, the Activity result in series [2] is recorded as “Non-toxic”; in series [3] it was “Non-toxic”; in series [4] it was “Toxic”.
In the case of `Cc1cccc2c(C(=O)C(=O)Nc3ccc(N4CCOCC4)cc3)c[nH]c12`, the mortality at 72 h, 5 µM in series [6] was found to be 20%. In series [1], the EC50 was found to be 16 nM. Besides, the Activity entry in series [2] and in series [3] was “Non-toxic” in each case. In addition, the survival at 72 h, 5 µM in series [5] was 100%.
In the case of `O=C(Nc1ccc(N2CCOCC2)cc1)C(=O)c1c[nH]c2c(Cl)cccc12`, the mortality at 72 h, 5 µM in series [6] was found to be 20%. In addition, in series [1], the EC50 came to 7.2 nM. In addition, the Activity result in series [2] and in series [3] was “Non-toxic” each time. For the same compound, in series [5], the survival at 72 h, 5 µM was 100%.
As for `O=C(Nc1ccc(-n2cccc2)cc1)C(=O)c1c[nH]c2cc(Cl)ccc12`, in series [1], the EC50 worked out at 17 nM. Further, the figures for the Activity entry in series [2], in series [3] and in series [4] were “Non-toxic”, “Non-toxic” and “Toxic”, respectively.
As for `Cn1cc(C(=O)C(=O)Nc2ccc(-n3cccc3)cc2)c2ccc(Cl)cc21`, in series [1], the EC50 was determined as 270 nM. Further, the Activity entry in series [2] and in series [3] was “Non-toxic” throughout. Further, in series [5], the survival at 72 h, 5 µM was 100%.
`COc1ccc(NC(=O)C(=O)c2cn(C)c3cc(Cl)ccc23)cc1`: the EC50 in series [1] came to 1630 nM. The values for the Activity entry in series [2], in series [3] and in series [4] were “Non-toxic”, “Non-toxic” and “Toxic”, respectively.
On to `Cn1cc(C(=O)C(=O)Nc2ccc(-n3cccc3)cc2)c2ccccc21`, for which the EC50 in series [1] amounted to 170 nM. Further, the Activity result in series [2] and in series [3] was “Non-toxic” throughout. Further, in series [5], the survival at 72 h, 5 µM turned out to be 100%.
As for `O=C(Nc1ccc(-n2cccc2)cc1)C(=O)c1c[nH]c2cc(F)ccc12`, the EC50 in series [1] stood at 7.7 nM. In addition, the Activity result in series [2] and in series [3] was “Non-toxic” each time. Also, in series [5], the survival at 72 h, 5 µM amounted to 100%.
For the compound `O=C(Nc1ccc(-n2cccn2)cc1)C(=O)c1c[nH]c2cc(F)ccc12`, in series [1], the EC50 was 1.2 nM. Also, the Activity entry is “Non-toxic” in series [2], “Non-toxic” in series [3] and “Toxic” in series [4].
With `COc1ccc(NC(=O)C(=O)c2c[nH]c3cc(F)ccc23)cc1`, the EC50 in series [1] came to 13 nM. Further, the remaining at 0.5 h in series [7] was determined as 74.6%. Further, the Activity entry in series [2] and in series [3] was “Non-toxic” throughout. Further, the survival at 72 h, 5 µM in series [5] stood at 100%.
For the compound `COc1ccc(NC(=O)C(=O)c2c[nH]c3cc(C(C)C)ccc23)cc1`, the EC50 in series [1] was 330 nM. For the same compound, the remaining at 0.5 h in series [7] worked out at 86.2%. The Activity entry in series [2] and in series [3] was “Non-toxic” in each case. Besides, the survival at 72 h, 5 µM in series [5] came out at 100%.
`COc1ccc(NC(=O)C(=O)c2c[nH]c3ccc(Cl)cc23)cc1`: in series [1], the EC50 stood at 470 nM. Also, the results for the Activity entry in series [2], in series [3] and in series [4] were “Non-toxic”, “Non-toxic” and “Toxic”, respectively.
Consider `COc1ccc(NC(=O)C(=O)c2cn(C)c3ccccc23)cc1`, for which the EC50 in series [1] stood at 68 nM. Besides, the Activity result in series [2] is “Non-toxic”; in series [3] it was “Non-toxic”; in series [4], “Toxic”.

The values above are taken from ChEMBL document CHEMBL1909628, “Discovery of 6-substituted indole-3-glyoxylamides as lead antiprion agents with enhanced cell line activity, improved microsomal stability and low toxicity” (Eur J Med Chem, 2011).
